Measurements taken from publication PMC9217999 (Targeted Oncology, 2022).
“Also recorded” adds a separate entry of the source.

Experiment: Safety and tolerability in iMATRIX-cobi Phase I/II study
Type: in vivo, human
Outline: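 Patients aged 6 months to <30 years with relapsed/refractory solid tumors with MAPK pathway involvement. Oral test compound (20-mg tablet or suspension, with/without food) on Days 1–21 of 28-day cycles. Cumulative weekly weight-based dose rounded to 20 mg, capped at 60 mg/day. Rolling 6 escalation in cohorts of 3–6. Eye exams including OCT at baseline, cycle 1 Days 8/15, and each later cycle Day 1. All dosed patients evaluated.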

[1] = Dose escalation suspension (n = 26)
[2] = Dose escalation tablet (n = 18)

O=C(c1ccc(F)c(F)c1Nc1ccc(I)cc1F)N1CC(O)([C@@H]2CCCCN2)C1 [cobimetinib]
DLTs (events) (0.6 mg/kg suspension): grade 1 chorioretinopathy | DLTs (events) (1.0 mg/kg tablet): grade 3 headache; also recorded: grade 2 retinal detachment | DLTs (events) (1.33 mg/kg suspension): grade 4 chorioretinopathy; also recorded: grade 1 serous retinal detachment | Any treatment-related AE, G1 [1]: 6 (23) n (%) | Any treatment-related AE, G2 [1]: 12 (46) n (%) | Any treatment-related AE, G3 [1]: 4 (15) n (%) | Any treatment-related AE, G4 [1]: 1 (4) n (%) | Treatment-related AE: ALT increased, G1 [1]: 1 (4) n (%) | Treatment-related AE: ALT increased, G2 [1]: 0 n (%) | Treatment-related AE: ALT increased, G3 [1]: 1 (4) n (%) | Treatment-related AE: ALT increased, G4 [1]: 0 n (%) | Treatment-related AE: AST increased, G1 [1]: 1 (4) n (%) | Treatment-related AE: AST increased, G2 [1]: 0 n (%) | Treatment-related AE: AST increased, G3 [1]: 1 (4) n (%) | Treatment-related AE: AST increased, G4 [1]: 0 n (%) | Treatment-related AE: Abdominal pain, G1 [1]: 2 (8) n (%) | Treatment-related AE: Abdominal pain, G2 [1]: 2 (8) n (%) | Treatment-related AE: Abdominal pain, G3 [1]: 0 n (%) | Treatment-related AE: Abdominal pain, G4 [1]: 0 n (%) | Treatment-related AE: Anemia, G1 [1]: 1 (4) n (%) | Treatment-related AE: Anemia, G2 [1]: 0 n (%) | Treatment-related AE: Anemia, G3 [1]: 0 n (%) | Treatment-related AE: Anemia, G4 [1]: 0 n (%) | Treatment-related AE: Asthenia, G1 [1]: 0 n (%) | Treatment-related AE: Asthenia, G2 [1]: 0 n (%) | Treatment-related AE: Asthenia, G3 [1]: 0 n (%) | Treatment-related AE: Asthenia, G4 [1]: 0 n (%) | Treatment-related AE: Blood CPK increased, G1 [1]: 2 (8) n (%) | Treatment-related AE: Blood CPK increased, G2 [1]: 1 (4) n (%) | Treatment-related AE: Blood CPK increased, G3 [1]: 1 (4) n (%) | Treatment-related AE: Blood CPK increased, G4 [1]: 0 n (%) | Treatment-related AE: Chorioretinopathy, G1 [1]: 1 (4) n (%) | Treatment-related AE: Chorioretinopathy, G2 [1]: 0 n (%) | Treatment-related AE: Chorioretinopathy, G3 [1]: 0 n (%) | Treatment-related AE: Chorioretinopathy, G4 [1]: 1 (4) n (%) | Treatment-related AE: Constipation, G1 [1]: 1 (4) n (%) | Treatment-related AE: Constipation, G2 [1]: 0 n (%) | Treatment-related AE: Constipation, G3 [1]: 0 n (%) | Treatment-related AE: Constipation, G4 [1]: 0 n (%) | Treatment-related AE: Decreased appetite, G1 [1]: 2 (8) n (%) | Treatment-related AE: Decreased appetite, G2 [1]: 0 n (%) | Treatment-related AE: Decreased appetite, G3 [1]: 0 n (%) | Treatment-related AE: Decreased appetite, G4 [1]: 0 n (%) | Treatment-related AE: Dermatitis acneiform, G1 [1]: 4 (15) n (%) | Treatment-related AE: Dermatitis acneiform, G2 [1]: 1 (4) n (%) | Treatment-related AE: Dermatitis acneiform, G3 [1]: 1 (4) n (%) | Treatment-related AE: Dermatitis acneiform, G4 [1]: 0 n (%) | Treatment-related AE: Diarrhea, G1 [1]: 2 (8) n (%) | Treatment-related AE: Diarrhea, G2 [1]: 7 (27) n (%) | Treatment-related AE: Diarrhea, G3 [1]: 0 n (%) | Treatment-related AE: Diarrhea, G4 [1]: 0 n (%) | Treatment-related AE: Dry skin, G1 [1]: 4 (15) n (%) | Treatment-related AE: Dry skin, G2 [1]: 0 n (%) | Treatment-related AE: Dry skin, G3 [1]: 1 (4) n (%) | Treatment-related AE: Dry skin, G4 [1]: 0 n (%) | Treatment-related AE: Encephalopathy, G1 [1]: 0 n (%) | Treatment-related AE: Encephalopathy, G2 [1]: 0 n (%) | Treatment-related AE: Encephalopathy, G3 [1]: 0 n (%) | Treatment-related AE: Encephalopathy, G4 [1]: 0 n (%) | Treatment-related AE: Erythema, G1 [1]: 2 (8) n (%) | Treatment-related AE: Erythema, G2 [1]: 0 n (%) | Treatment-related AE: Erythema, G3 [1]: 0 n (%) | Treatment-related AE: Erythema, G4 [1]: 0 n (%) | Treatment-related AE: Fatigue, G1 [1]: 6 (23) n (%) | Treatment-related AE: Fatigue, G2 [1]: 0 n (%) | Treatment-related AE: Fatigue, G3 [1]: 0 n (%) | Treatment-related AE: Fatigue, G4 [1]: 0 n (%) | Treatment-related AE: Headache, G1 [1]: 3 (12) n (%) | Treatment-related AE: Headache, G2 [1]: 2 (8) n (%) | Treatment-related AE: Headache, G3 [1]: 0 n (%) | Treatment-related AE: Headache, G4 [1]: 0 n (%) | Treatment-related AE: Nausea, G1 [1]: 4 (15) n (%) | Treatment-related AE: Nausea, G2 [1]: 0 n (%) | Treatment-related AE: Nausea, G3 [1]: 0 n (%) | Treatment-related AE: Nausea, G4 [1]: 0 n (%) | Treatment-related AE: Paronychia, G1 [1]: 2 (8) n (%) | Treatment-related AE: Paronychia, G2 [1]: 1 (4) n (%) | Treatment-related AE: Paronychia, G3 [1]: 1 (4) n (%) | Treatment-related AE: Paronychia, G4 [1]: 0 n (%) | Treatment-related AE: Rash, G1 [1]: 2 (8) n (%) | Treatment-related AE: Rash, G2 [1]: 0 n (%) | Treatment-related AE: Rash, G3 [1]: 0 n (%) | Treatment-related AE: Rash, G4 [1]: 0 n (%) | Treatment-related AE: Transaminases increased, G1 [1]: 0 n (%) | Treatment-related AE: Transaminases increased, G2 [1]: 0 n (%) | Treatment-related AE: Transaminases increased, G3 [1]: 1 (4) n (%) | Treatment-related AE: Transaminases increased, G4 [1]: 0 n (%) | Treatment-related AE: Vomiting, G1 [1]: 2 (8) n (%) | Treatment-related AE: Vomiting, G2 [1]: 0 n (%) | Treatment-related AE: Vomiting, G3 [1]: 0 n (%) | Treatment-related AE: Vomiting, G4 [1]: 0 n (%) | Treatment-related AE: Weight increased, G1 [1]: 0 n (%) | Treatment-related AE: Weight increased, G2 [1]: 0 n (%) | Treatment-related AE: Weight increased, G3 [1]: 0 n (%) | Treatment-related AE: Weight increased, G4 [1]: 0 n (%) | Any treatment-related AE, G1 [2]: 7 (39) n (%) | Any treatment-related AE, G2 [2]: 5 (28) n (%) | Any treatment-related AE, G3 [2]: 4 (22) n (%) | Any treatment-related AE, G4 [2]: 0 n (%) | Treatment-related AE: ALT increased, G1 [2]: 1 (6) n (%) | Treatment-related AE: ALT increased, G2 [2]: 0 n (%) | Treatment-related AE: ALT increased, G3 [2]: 0 n (%) | Treatment-related AE: ALT increased, G4 [2]: 0 n (%) | Treatment-related AE: AST increased, G1 [2]: 1 (6) n (%) | Treatment-related AE: AST increased, G2 [2]: 0 n (%) | Treatment-related AE: AST increased, G3 [2]: 0 n (%) | Treatment-related AE: AST increased, G4 [2]: 0 n (%) | Treatment-related AE: Abdominal pain, G1 [2]: 4 (22) n (%) | Treatment-related AE: Abdominal pain, G2 [2]: 0 n (%) | Treatment-related AE: Abdominal pain, G3 [2]: 0 n (%) | Treatment-related AE: Abdominal pain, G4 [2]: 0 n (%) | Treatment-related AE: Anemia, G1 [2]: 1 (6) n (%) | Treatment-related AE: Anemia, G2 [2]: 0 n (%) | Treatment-related AE: Anemia, G3 [2]: 0 n (%) | Treatment-related AE: Anemia, G4 [2]: 0 n (%) | Treatment-related AE: Asthenia, G1 [2]: 0 n (%) | Treatment-related AE: Asthenia, G2 [2]: 0 n (%) | Treatment-related AE: Asthenia, G3 [2]: 0 n (%) | Treatment-related AE: Asthenia, G4 [2]: 0 n (%) | Treatment-related AE: Blood CPK increased, G1 [2]: 0 n (%) | Treatment-related AE: Blood CPK increased, G2 [2]: 1 (6) n (%) | Treatment-related AE: Blood CPK increased, G3 [2]: 0 n (%) | Treatment-related AE: Blood CPK increased, G4 [2]: 0 n (%) | Treatment-related AE: Chorioretinopathy, G1 [2]: 0 n (%) | Treatment-related AE: Chorioretinopathy, G2 [2]: 0 n (%) | Treatment-related AE: Chorioretinopathy, G3 [2]: 0 n (%) | Treatment-related AE: Chorioretinopathy, G4 [2]: 0 n (%) | Treatment-related AE: Constipation, G1 [2]: 3 (17) n (%) | Treatment-related AE: Constipation, G2 [2]: 0 n (%) | Treatment-related AE: Constipation, G3 [2]: 0 n (%) | Treatment-related AE: Constipation, G4 [2]: 0 n (%) | Treatment-related AE: Decreased appetite, G1 [2]: 2 (11) n (%) | Treatment-related AE: Decreased appetite, G2 [2]: 0 n (%) | Treatment-related AE: Decreased appetite, G3 [2]: 1 (6) n (%) | Treatment-related AE: Decreased appetite, G4 [2]: 0 n (%) | Treatment-related AE: Dermatitis acneiform, G1 [2]: 0 n (%) | Treatment-related AE: Dermatitis acneiform, G2 [2]: 0 n (%) | Treatment-related AE: Dermatitis acneiform, G3 [2]: 0 n (%) | Treatment-related AE: Dermatitis acneiform, G4 [2]: 0 n (%) | Treatment-related AE: Diarrhea, G1 [2]: 8 (44) n (%) | Treatment-related AE: Diarrhea, G2 [2]: 1 (6) n (%) | Treatment-related AE: Diarrhea, G3 [2]: 0 n (%) | Treatment-related AE: Diarrhea, G4 [2]: 0 n (%) | Treatment-related AE: Dry skin, G1 [2]: 2 (11) n (%) | Treatment-related AE: Dry skin, G2 [2]: 2 (11) n (%) | Treatment-related AE: Dry skin, G3 [2]: 0 n (%) | Treatment-related AE: Dry skin, G4 [2]: 0 n (%) | Treatment-related AE: Encephalopathy, G1 [2]: 0 n (%) | Treatment-related AE: Encephalopathy, G2 [2]: 0 n (%)
